Converted amounts (≈) assume the structure as drawn. The source made the active and inactive calls. No cut-off for these calls is given here.
What was measured:
[1] = target: 5-hydroxytryptamine receptor 1D (Homo sapiens) (UniProt P28221); assay: Displacement of [3H]-5-CT from human recombinant 5HT1D receptor expressed in HEKT cells at 10 uM incubated for 90 mins by microbeta scintillation counting method; assay type: cell-based
Summary of the method: (§1)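 Primary radioligand binding screen run by the NIMH Psychoactive Drug Screening Program, with one test level of 10 μM. The read-out was inhibition of radioligand binding at each receptor.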

[2] = target: D(2) dopamine receptor (Homo sapiens) (UniProt P14416); assay: Displacement of [3H]-N-methylspiperone from human recombinant dopamine D2 receptor expressed in stable fibroblast cells incubated for 90 mins by microbeta scintillation counting method; assay type: cell-based
[3] = target: Histamine H4 receptor (Homo sapiens) (UniProt Q9H3N8); assay: Displacement of [3H]-Histamine from human recombinant histamine H4 receptor expressed in HEKT cells incubated for 90 mins by microbeta scintillation counting method; assay type: cell-based
Histamine H4 receptor (Homo sapiens), sequence (Q9H3N8 whole entry): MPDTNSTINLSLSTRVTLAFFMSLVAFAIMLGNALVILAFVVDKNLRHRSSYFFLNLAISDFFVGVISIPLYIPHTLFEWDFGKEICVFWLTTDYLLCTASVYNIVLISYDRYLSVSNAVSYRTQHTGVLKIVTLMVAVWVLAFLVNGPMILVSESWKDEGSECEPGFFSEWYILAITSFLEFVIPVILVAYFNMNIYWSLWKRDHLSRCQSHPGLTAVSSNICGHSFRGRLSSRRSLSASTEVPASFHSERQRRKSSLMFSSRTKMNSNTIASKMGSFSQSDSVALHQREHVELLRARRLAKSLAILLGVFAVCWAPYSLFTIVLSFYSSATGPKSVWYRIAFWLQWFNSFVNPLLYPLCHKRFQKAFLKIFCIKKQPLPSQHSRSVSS

[4] = target: Kappa-type opioid receptor (Homo sapiens) (UniProt P41145); assay: Displacement of [3H]-U69593 from human recombinant KOR receptor expressed in stable HEK cells incubated for 90 mins by microbeta scintillation counting method; assay type: cell-based
[5] = target: Sodium-dependent dopamine transporter (Homo sapiens) (UniProt Q01959); assay: Displacement of [3H]-Win35428 from human recombinant DAT receptor expressed in stable HEK cells incubated for 90 mins by microbeta scintillation counting method; assay type: cell-based
Sodium-dependent dopamine transporter (Homo sapiens), sequence (Q01959 whole entry): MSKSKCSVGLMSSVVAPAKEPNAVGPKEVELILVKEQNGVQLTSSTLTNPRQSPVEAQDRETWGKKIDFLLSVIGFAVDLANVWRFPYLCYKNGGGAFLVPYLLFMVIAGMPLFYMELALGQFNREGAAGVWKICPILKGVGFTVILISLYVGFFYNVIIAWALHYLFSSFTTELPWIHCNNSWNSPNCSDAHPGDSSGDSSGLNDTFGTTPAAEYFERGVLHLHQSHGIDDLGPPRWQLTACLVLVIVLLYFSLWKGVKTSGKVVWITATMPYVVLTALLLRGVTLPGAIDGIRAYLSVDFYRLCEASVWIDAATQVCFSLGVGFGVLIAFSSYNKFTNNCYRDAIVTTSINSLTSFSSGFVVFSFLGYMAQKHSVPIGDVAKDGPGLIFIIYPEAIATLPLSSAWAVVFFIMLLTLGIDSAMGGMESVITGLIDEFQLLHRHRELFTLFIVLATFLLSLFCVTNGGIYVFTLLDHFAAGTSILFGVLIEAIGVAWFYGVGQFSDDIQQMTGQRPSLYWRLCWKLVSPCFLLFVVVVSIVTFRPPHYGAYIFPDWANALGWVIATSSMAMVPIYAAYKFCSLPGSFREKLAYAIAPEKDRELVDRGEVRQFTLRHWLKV

[6] = target: Beta-2 adrenergic receptor (Homo sapiens) (UniProt P07550); assay: Displacement of [125I]-CGP12177 from recombinant human beta2 adrenergic receptor expressed in HEK Flp-In cells measured after 90 mins by microbeta scintillation counting method; assay type: cell-based
Beta-2 adrenergic receptor (Homo sapiens), sequence (P07550 whole entry, looked up): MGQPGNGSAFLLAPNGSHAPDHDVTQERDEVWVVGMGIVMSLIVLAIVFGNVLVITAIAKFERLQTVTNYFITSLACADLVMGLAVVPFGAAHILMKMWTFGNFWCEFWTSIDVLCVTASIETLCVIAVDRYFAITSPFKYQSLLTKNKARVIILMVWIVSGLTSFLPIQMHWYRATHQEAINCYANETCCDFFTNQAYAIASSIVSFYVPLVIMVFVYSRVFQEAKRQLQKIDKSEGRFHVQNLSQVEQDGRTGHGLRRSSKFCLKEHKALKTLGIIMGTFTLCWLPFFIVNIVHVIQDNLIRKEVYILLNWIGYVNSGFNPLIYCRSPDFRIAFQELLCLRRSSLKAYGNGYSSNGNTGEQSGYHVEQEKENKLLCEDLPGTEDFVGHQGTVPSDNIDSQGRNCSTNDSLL

NIH3T3 [7] = assay: Cytotoxicity against mouse NIH/3T3 cells measured after 48 hrs by MTT assay; assay type: cell-based; conditions: NIH3T3, 48 h
[8] = target: Beta-3 adrenergic receptor (Homo sapiens) (UniProt P13945); assay: Displacement of [3H]-CGP12177 from human recombinant adrenergic beta3 receptor expressed in Flp-In HEK cells incubated for 90 mins by microbeta scintillation counting method; assay type: cell-based
[9] = target: Delta-type opioid receptor (Homo sapiens) (UniProt P41143); assay: Displacement of [3H]-DADLE from human recombinant DOR receptor expressed in stable HEK cells incubated for 90 mins by microbeta scintillation counting method; assay type: cell-based
[10] = target: Histamine H1 receptor (Homo sapiens) (UniProt P35367); assay: Displacement of [3H]-Pyrilamine from human recombinant histamine H1 receptor expressed in stable HEK cells incubated for 90 mins by microbeta scintillation counting method; assay type: cell-based
[11] = target: 5-hydroxytryptamine receptor 2C (Homo sapiens) (UniProt P28335); assay: Displacement of [3H]-Mesulergin from human recombinant 5HT2C receptor expressed in CHO cells at 10 uM incubated for 90 mins by microbeta scintillation counting method; assay type: cell-based; summary of the method: as §1
[12] = target: 5-hydroxytryptamine receptor 2B (Homo sapiens) (UniProt P41595); assay: Displacement of [3H]-LSD from human recombinant 5HT2B receptor expressed in stable HEK cells at 10 uM incubated for 90 mins by microbeta scintillation counting method; assay type: cell-based; summary of the method: as §1
5-hydroxytryptamine receptor 2B (Homo sapiens), sequence (P41595 whole entry): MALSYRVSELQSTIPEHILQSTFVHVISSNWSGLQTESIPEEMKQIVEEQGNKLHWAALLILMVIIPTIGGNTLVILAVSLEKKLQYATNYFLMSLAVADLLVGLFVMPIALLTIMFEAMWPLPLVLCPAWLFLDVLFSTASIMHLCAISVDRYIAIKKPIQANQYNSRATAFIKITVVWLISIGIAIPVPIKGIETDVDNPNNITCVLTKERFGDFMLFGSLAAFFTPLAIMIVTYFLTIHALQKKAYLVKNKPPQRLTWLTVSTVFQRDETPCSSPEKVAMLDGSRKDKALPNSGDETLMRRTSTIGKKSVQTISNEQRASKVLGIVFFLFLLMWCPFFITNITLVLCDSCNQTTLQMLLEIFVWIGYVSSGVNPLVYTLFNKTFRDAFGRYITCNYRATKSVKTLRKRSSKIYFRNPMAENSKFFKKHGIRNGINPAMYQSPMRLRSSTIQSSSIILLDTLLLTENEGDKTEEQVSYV

[13] = target: Muscarinic acetylcholine receptor M3 (Homo sapiens) (UniProt P20309); assay: Displacement of [3H]-QNB/[3H]-NMS from human recombinant muscarinic acetylcholine M3 receptor expressed in stable CHO cells incubated for 90 mins by microbeta scintillation counting method; assay type: cell-based
[14] = target: D(4) dopamine receptor (Homo sapiens) (UniProt P21917); assay: Displacement of [3H]-methylspiperone from human recombinant dopamine D4 receptor expressed in stable HEK cells incubated for 90 mins by microbeta scintillation counting method; assay type: cell-based
[15] = target: Muscarinic acetylcholine receptor M5 (Homo sapiens) (UniProt P08912); assay: Displacement of [3H]-QNB/[3H]-NMS from human recombinant muscarinic acetylcholine M5 receptor expressed in stable CHO cells incubated for 90 mins by microbeta scintillation counting method; assay type: cell-based
Muscarinic acetylcholine receptor M5 (Homo sapiens), sequence (P08912 whole entry): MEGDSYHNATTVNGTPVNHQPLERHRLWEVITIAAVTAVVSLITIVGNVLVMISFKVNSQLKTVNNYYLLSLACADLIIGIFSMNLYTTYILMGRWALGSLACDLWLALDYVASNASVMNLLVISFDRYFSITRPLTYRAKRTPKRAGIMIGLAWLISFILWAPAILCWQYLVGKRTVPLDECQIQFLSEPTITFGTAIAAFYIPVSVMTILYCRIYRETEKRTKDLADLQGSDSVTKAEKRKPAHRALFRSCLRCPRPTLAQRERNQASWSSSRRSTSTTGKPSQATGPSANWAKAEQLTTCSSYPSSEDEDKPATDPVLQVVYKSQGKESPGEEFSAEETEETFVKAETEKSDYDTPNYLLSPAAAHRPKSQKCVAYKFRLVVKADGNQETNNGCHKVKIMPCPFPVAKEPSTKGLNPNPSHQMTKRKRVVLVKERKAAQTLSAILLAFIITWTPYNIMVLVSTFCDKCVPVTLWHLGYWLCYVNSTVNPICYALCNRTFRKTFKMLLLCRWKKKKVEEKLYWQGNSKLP

[16] = target: 5-hydroxytryptamine receptor 3A (Homo sapiens) (UniProt P46098); assay: Displacement of [3H]-GR65630 from human recombinant 5HT3 receptor expressed in HEKT cells at 10 uM incubated for 90 mins by microbeta scintillation counting method; assay type: cell-based; summary of the method: as §1
5-hydroxytryptamine receptor 3A (Homo sapiens), sequence (P46098 whole entry): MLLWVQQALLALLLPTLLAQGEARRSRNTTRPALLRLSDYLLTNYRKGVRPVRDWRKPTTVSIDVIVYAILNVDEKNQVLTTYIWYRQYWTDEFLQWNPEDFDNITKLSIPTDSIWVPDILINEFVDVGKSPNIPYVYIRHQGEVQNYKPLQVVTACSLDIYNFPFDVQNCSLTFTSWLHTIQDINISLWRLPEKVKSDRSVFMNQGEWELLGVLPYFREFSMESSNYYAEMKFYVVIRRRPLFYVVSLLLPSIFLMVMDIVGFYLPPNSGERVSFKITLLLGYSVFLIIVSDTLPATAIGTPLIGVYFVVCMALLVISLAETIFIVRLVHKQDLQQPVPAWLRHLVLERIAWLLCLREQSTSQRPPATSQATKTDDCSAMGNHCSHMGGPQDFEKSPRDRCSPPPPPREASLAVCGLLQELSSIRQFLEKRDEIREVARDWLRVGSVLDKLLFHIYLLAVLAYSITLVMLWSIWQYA

[17] = target: Sodium-dependent serotonin transporter (Homo sapiens) (UniProt P31645); assay: Displacement of [3H]-citalopram from recombinant human SERT expressed in HEK cell membranes at 10 uM incubated for 90 mins by scintillation counting method; summary of the method: as §1
[18] = target: Mu-type opioid receptor (Homo sapiens) (UniProt P35372); assay: Displacement of [3H]-DAMGO from human recombinant MOR receptor expressed in stable HEK cells incubated for 90 mins by microbeta scintillation counting method; assay type: cell-based
[19] = target: Alpha-1A adrenergic receptor (Homo sapiens) (UniProt P35348); assay: Displacement of [3H]-prazosin from human recombinant alpha1A adrenergic receptor at 10 uM incubated for 90 mins by microbeta scintillation counting method; summary of the method: as §1
[20] = target: Alpha-1B adrenergic receptor (Homo sapiens) (UniProt P35368); assay: Displacement of [3H]-8-OH-DPAT from human recombinant alpha1B adrenergic receptor expressed in HEKT cells at 10 uM incubated for 90 mins by microbeta scintillation counting method; assay type: cell-based; summary of the method: as §1
Alpha-1B adrenergic receptor (Homo sapiens), sequence (P35368 whole entry): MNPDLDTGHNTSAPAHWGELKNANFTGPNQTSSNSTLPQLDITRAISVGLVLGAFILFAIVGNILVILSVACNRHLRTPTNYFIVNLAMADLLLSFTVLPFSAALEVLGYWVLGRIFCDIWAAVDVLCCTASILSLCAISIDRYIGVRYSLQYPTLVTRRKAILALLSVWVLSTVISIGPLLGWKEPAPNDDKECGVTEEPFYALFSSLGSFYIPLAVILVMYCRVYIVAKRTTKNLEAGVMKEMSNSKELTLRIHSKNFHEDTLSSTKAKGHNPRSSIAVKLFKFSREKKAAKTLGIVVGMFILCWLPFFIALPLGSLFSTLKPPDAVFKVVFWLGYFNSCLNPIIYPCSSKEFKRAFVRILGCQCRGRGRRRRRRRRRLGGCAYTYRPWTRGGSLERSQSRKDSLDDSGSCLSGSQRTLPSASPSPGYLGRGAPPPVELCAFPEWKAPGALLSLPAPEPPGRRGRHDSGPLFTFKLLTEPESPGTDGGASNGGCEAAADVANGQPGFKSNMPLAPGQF

[21] = target: Muscarinic acetylcholine receptor M1 (Homo sapiens) (UniProt P11229); assay: Displacement of [3H]-QNB/[3H]-NMS from human recombinant muscarinic acetylcholine M1 receptor expressed in stable CHO cells incubated for 90 mins by microbeta scintillation counting method; assay type: cell-based
[22] = target: Beta-1 adrenergic receptor (Homo sapiens) (UniProt P08588); assay: Displacement of [125I]-pindolol from recombinant human beta1 adrenergic receptor expressed in CHO Flp-In cells incubated for 90 mins by microbeta scintillation counting method; assay type: cell-based
[23] = target: D(1B) dopamine receptor (Homo sapiens) (UniProt P21918); assay: Displacement of [3H]-SCH23390 from human recombinant dopamine D5 receptor expressed in HEKT cells incubated for 90 mins by microbeta scintillation counting method; assay type: cell-based
D(1B) dopamine receptor (Homo sapiens), sequence (P21918 whole entry): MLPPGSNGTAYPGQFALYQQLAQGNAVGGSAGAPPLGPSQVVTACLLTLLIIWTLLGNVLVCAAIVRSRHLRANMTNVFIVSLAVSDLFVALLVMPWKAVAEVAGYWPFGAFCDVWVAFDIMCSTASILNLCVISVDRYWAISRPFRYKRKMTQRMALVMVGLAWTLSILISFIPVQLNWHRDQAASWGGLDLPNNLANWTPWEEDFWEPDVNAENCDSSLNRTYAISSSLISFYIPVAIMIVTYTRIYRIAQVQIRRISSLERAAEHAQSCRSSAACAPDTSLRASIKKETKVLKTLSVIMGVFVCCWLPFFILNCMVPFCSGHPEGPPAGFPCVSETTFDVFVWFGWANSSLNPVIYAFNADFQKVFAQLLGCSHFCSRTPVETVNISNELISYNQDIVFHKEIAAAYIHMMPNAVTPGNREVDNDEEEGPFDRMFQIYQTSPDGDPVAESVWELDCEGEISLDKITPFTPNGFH

[24] = target: Sodium-dependent noradrenaline transporter (Homo sapiens) (UniProt P23975); assay: Displacement of [3H]-Nisoxetine from human recombinant NET receptor expressed in stable HEK cells incubated for 90 mins by microbeta scintillation counting method; assay type: cell-based
Sodium-dependent noradrenaline transporter (Homo sapiens), sequence (P23975 whole entry): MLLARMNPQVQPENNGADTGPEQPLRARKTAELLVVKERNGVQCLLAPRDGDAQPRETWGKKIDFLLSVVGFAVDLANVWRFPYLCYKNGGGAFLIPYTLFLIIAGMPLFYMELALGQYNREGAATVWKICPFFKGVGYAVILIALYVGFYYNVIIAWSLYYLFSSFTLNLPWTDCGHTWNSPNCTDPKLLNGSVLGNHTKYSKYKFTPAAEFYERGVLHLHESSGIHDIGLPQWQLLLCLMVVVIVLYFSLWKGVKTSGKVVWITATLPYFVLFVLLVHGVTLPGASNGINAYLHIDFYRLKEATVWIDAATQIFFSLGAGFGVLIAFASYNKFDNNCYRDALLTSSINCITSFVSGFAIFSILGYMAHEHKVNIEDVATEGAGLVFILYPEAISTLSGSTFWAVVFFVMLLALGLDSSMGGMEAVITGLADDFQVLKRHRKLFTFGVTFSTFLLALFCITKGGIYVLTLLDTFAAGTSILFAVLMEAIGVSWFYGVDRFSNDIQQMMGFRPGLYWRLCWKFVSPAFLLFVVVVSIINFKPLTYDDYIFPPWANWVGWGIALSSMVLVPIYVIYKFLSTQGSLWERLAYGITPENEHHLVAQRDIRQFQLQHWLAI

[25] = target: Alpha-1D adrenergic receptor (Homo sapiens) (UniProt P25100); assay: Displacement of [3H]-8-OH-DPAT from human recombinant alpha1D adrenergic receptor at 10 uM incubated for 90 mins by microbeta scintillation counting method; summary of the method: as §1
[26] = target: Muscarinic acetylcholine receptor M2 (Homo sapiens) (UniProt P08172); assay: Displacement of [3H]-QNB/[3H]-NMS from human recombinant muscarinic acetylcholine M2 receptor expressed in stable CHO cells incubated for 90 mins by microbeta scintillation counting method; assay type: cell-based
[27] = target: 5-hydroxytryptamine receptor 2A (Homo sapiens) (UniProt P28223); assay: Displacement of [3H]-ketanserin from human recombinant 5HT2A receptor expressed in HEKT cells at 10 uM incubated for 90 mins by microbeta scintillation counting method; assay type: cell-based; summary of the method: as §1
5-hydroxytryptamine receptor 2A (Homo sapiens), sequence (P28223 whole entry): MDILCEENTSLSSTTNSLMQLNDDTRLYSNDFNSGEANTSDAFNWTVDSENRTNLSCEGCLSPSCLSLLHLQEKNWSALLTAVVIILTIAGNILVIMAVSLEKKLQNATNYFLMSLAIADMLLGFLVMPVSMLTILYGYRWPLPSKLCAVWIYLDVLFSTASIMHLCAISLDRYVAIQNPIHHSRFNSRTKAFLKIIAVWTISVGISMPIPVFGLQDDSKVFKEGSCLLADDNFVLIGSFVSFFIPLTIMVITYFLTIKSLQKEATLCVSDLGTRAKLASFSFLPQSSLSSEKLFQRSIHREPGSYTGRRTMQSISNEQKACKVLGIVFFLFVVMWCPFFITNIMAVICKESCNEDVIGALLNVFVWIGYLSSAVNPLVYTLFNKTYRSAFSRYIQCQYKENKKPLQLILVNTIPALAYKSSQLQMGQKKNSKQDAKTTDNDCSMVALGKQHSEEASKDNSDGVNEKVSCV

[28] = target: Sigma non-opioid intracellular receptor 1 (Homo sapiens) (UniProt Q99720); assay: Displacement of [3H]-Pentazocine from human recombinant sigma1 receptor expressed in HEKT cells incubated for 90 mins by microbeta scintillation counting method; assay type: cell-based
NIH3T3 [29] = assay: Cytotoxicity against mouse NIH/3T3 cells measured after 72 hrs by MTT assay; assay type: cell-based; conditions: NIH3T3, 72 h

In the case of `Cn1c2cccc(=O)c-2nc2ccccc21` [PYOCYANIN], the inhibition [1] is reported as “inactive”, the inhibition [2] is reported as “inactive” and the inhibition [3] is reported as “inactive”. The inhibition [4] was “inactive”, the inhibition [5] was “inactive” and the inhibition [6] was “inactive”. The IC50 (NIH3T3 [7]) was 3.54 µg/mL (≈ 16.8 µM), the inhibition [8] was “inactive” and the inhibition [9] was “inactive”. For the same compound, the inhibition [10] was “inactive”, the inhibition [11] was “inactive” and the inhibition [12] was “inactive”. The inhibition [13] was “inactive”, the inhibition [14] was “inactive” and the inhibition [15] was “inactive”. For the same compound, the inhibition [16] was “inactive”, the inhibition [17] was “inactive” and the inhibition [18] was “inactive”. The inhibition [19] was “inactive”, the inhibition [20] was “inactive” and the inhibition [21] was “inactive”. The inhibition [22] was “inactive”, the inhibition [23] was “inactive” and the inhibition [24] was “inactive”. The inhibition [25] was “inactive”, the inhibition [26] was “inactive” and the inhibition [27] was “inactive”. The inhibition [28] was “inactive” and the IC50 (NIH3T3 [29]) was 3.66 µg/mL (≈ 17.4 µM).
